The structures appear in SMILES notation. Active and inactive are the calls of the source. No cut-off for these calls is given here.

For test [1], the species on record is Oryctolagus cuniculus. Nature of the test: Inhibition of intestinal fluid accumulation in rabbit ligated ileal loop model at 3.3 mM injected in presence of cholera toxin after 16 hrs. The format is functional. Conditions: Ileum.
The species entered for test [2] is Oryctolagus cuniculus. Nature of the test: Inhibition of intestinal fluid accumulation in rabbit ligated ileal loop model at 21 mM injected in presence of heat labile enterotoxin after 16 hrs. The format is functional. Conditions: Ileum. The gist of the method: (§1)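 Rabbits were starved overnight with free access to water, then anesthetized. The ileum was tied into consecutive 7-cm loops proximal to the mesoappendix. LT-containing cell lysate (750 μl) was injected alone or with sodium linolate. After 16 h the fluid in each loop was collected and expressed as ml per cm loop length. Results are means ± SD of three independent experiments.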

For test [3], the species on record is Oryctolagus cuniculus. Description: Inhibition of intestinal fluid accumulation in rabbit ligated ileal loop model injected in presence of cholera toxin after 16 hrs. Conditions: Ileum. The format is functional.
For test [4], the system named is Vibrio cholerae. Description: Binding affinity to Vibrio cholerae cholera toxin assessed as apparent isoelectric point at 100 mM by isoelectric focusing analysis (isoelectric point Rvb=6.8).
Test [5] relates to Vibrio cholerae. Description: Blockade of anti-CT antibody binding site of Vibrio cholerae cholera toxin preincubated for 15 mins before addition of anti-CT immunoglobulin G by immunoprecipitation-based SDS-PAGE.
The test system of test [6] is Vibrio cholerae. Nature of the test: Binding affinity to Vibrio cholerae cholera toxin assessed as decrease in fluorescence intensity by fluorescence emission spectroscopy.
In test [7] the test system is Vibrio cholerae. Nature of the test: Binding affinity to Vibrio cholerae cholera toxin assessed as inhibition of cholera toxin binding to ganglioside GM1 receptor relative to ganglioside GM1 receptor antagonist […].
The test system of the next test is Escherichia coli. Description: Binding affinity to enterotoxigenic Escherichia coli 12566 heat-labile enterotoxin assessed as inhibition of heat-labile enterotoxin binding to ganglioside GM1 receptor. The gist of the method: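 A clarified sonicated PBS lysate of E. coli 12566 containing LT (90 μl) was incubated with or without ligand in 100 μl for 15 min at room temperature. Samples were serially diluted onto immobilized GM1 and detected by ELISA with polyclonal rabbit anti-CT serum as primary antibody.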

Test [8] in a line: Binding affinity to Vibrio cholerae cholera toxin assessed as quenching of intrinsic fluorescence by two-state binding model assay.
Test [9] in a line: Binding affinity to Vibrio cholerae cholera toxin assessed as inhibition of cholera toxin binding to ganglioside GM1 receptor treated 15 mins before receptor addition by ELISA.
Test [10] in a line: Inhibition of intestinal fluid accumulation in rabbit ligated ileal loop model assessed as fluid level at 10.5 mM injected in presence of heat labile enterotoxin after 16 hrs (RVb=5.5 +/- 1 ml). The format is functional, Oryctolagus cuniculus, Ileum. The gist of the method: as §1
The nature of test [11]: Inhibition of intestinal fluid accumulation in rabbit ligated ileal loop model assessed as fluid level at 1.65 mM injected in presence of cholera toxin after 16 hrs (RVb=1.6 +/- 0.2 ml/cm). The format is functional, Oryctolagus cuniculus, Ileum.

As for `CCCCC/C=C\C/C=C\CCCCCCCC(=O)O`, the inhibition entry in the test filed under Oryctolagus cuniculus [1] and with Escherichia coli was “Active” throughout. The result in the test filed under Oryctolagus cuniculus [2], in the test with Vibrio cholerae [4] and in the test on Vibrio cholerae [6] was Active. In the test filed under Oryctolagus cuniculus [3], the Activity entry was “Dose-dependent effect”. The result in the test on Vibrio cholerae [5] was inactive. Moreover, the Ratio in the test on Vibrio cholerae [7] turned out to be 200.

For the compound `CCCCC/C=C\C/C=C\C/C=C\C/C=C\CCCC(=O)O` [ARACHIDONIC ACID], the Kd in [8] worked out at 180 µM. The IC50 in test [9] came out at 380 µM. Further, the inhibition result in the test on Escherichia coli is “Active”.

In the case of `CCCCC/C=C\C/C=C\CCCCCCCC(=O)O` [LINOLEIC ACID], in test [9], the IC50 was found to be 410 µM.

As to `CCCCCCCC/C=C\CCCCCCCC(=O)O` [OLEIC ACID], in test [8], the Kd came out at 160 µM. Further, the IC50 in test [9] came out at 410 µM. Further, the inhibition result with Escherichia coli is “Active”.

`CCCCCCCCCCCCCCCC(=O)O` [PALMITIC ACID]: the IC50 in [9] worked out at 5800 µM.

With `CCCCC/C=C\C/C=C\CCCCCCCC(=O)[O-].[Na+]` [SODIUM LINOLATE], the Activity was determined as 1 mL in test [10] and 0.76 mL/cm in test [11]. The Kd in [8] was determined as 130 µM.

Turning to `CCCCCCCCCCCCCCCCCC(=O)O` [STEARIC ACID], the IC50 in [9] turned out to be 5270 µM.

What is called Kd is a measure of binding affinity in units of concentration. One may read the IC50 as the midpoint of a concentration-inhibition curve.
